{"data": "Measured values from different studies", "target": "Casein kinase I isoform gamma-1 (CSNK1G1, Homo sapiens, UniProt Q9HCP0)", "note": "Protocols differ between the studies behind these lines."}
{"Structure (SMILES)": "CNC(=O)c1cc(Oc2ccc(NC(=O)Nc3ccc(Cl)c(C(F)(F)F)c3)cc2)ccn1", "observed": "enzyme activity", "mode": "inhibitor", "tested at": "0.3 µM", "endpoint": "inhibition", "value": "-16%"}
{"Structure (SMILES)": "C=CC(=O)Nc1cc(Nc2nccc(Nc3cc(Cl)c(F)cc3C(C)(C)O)n2)c(OC)cc1N1CC[C@@H](N(C)C)C1", "observed": "enzyme activity", "mode": "inhibitor", "tested at": "1 µM", "endpoint": "inhibition", "value": "15%"}
{"Structure (SMILES)": "Cc1cc(NC(=O)c2cccc3cc(-c4cccc5[nH]nc(N)c45)ccc23)ccc1F", "observed": "enzyme activity", "mode": "inhibitor", "tested at": "0.1 µM", "endpoint": "activity vs control", "value": "90%"}
{"Structure (SMILES)": "CN1CC(Oc2cnc(C#N)cc2-c2ccn3nc(NC(=O)C4CC4)cc3c2)C1", "observed": "enzyme activity", "mode": "inhibitor", "tested at": "1 µM", "endpoint": "inhibition", "value": "-3%"}
{"Structure (SMILES)": "O=C(O)[C@H]1[C@H](Cn2nnc3ccccc3c2=O)CC[C@@H]1C(=O)c1ccc(OCCC2CCOCC2)cc1", "observed": "cell-free assay", "method": "competition with immobilised ligand", "tested at": "1 µM", "endpoint": "remaining binding", "value": "94%"}
{"Structure (SMILES)": "COc1cc2ncnc(Nc3ccc(Oc4ccccc4)cc3C)c2cc1OC", "observed": "enzyme activity", "mode": "inhibitor", "tested at": "1 µM", "endpoint": "inhibition", "value": "8%"}
{"Structure (SMILES)": "N#CCCc1ccc2c(c1)-c1[nH]c3ccc([N+](=O)[O-])cc3c1CC(=O)N2", "observed": "cell-free assay", "tested at": "0.5 µM", "endpoint": "remaining signal", "value": "81.6%"}
{"Structure (SMILES)": "Cn1nc(C(F)(F)F)cc1-c1cnc(N2CCc3cc(S(=O)(=O)Nc4c(F)cc(Cl)cc4F)cc(N4CCCC4=O)c32)nc1", "observed": "cell-free assay", "method": "competition with immobilised ligand", "tested at": "1 µM", "endpoint": "remaining binding", "value": "100%"}
{"Structure (SMILES)": "Cc1ccc(Nc2nccc(N(C)c3ccc4c(C)n(C)nc4c3)n2)cc1S(N)(=O)=O", "observed": "enzyme activity", "mode": "inhibitor", "tested at": "10 µM", "endpoint": "inhibition", "value": "-8%"}
{"Structure (SMILES)": "C[C@H](c1cccc(C#N)c1)n1cc(Cl)cc(C(N)=O)c1=N", "observed": "cell-free assay", "method": "competition with immobilised ligand", "tested at": "1 µM", "endpoint": "remaining binding", "value": "96%"}
{"Structure (SMILES)": "Cc1ccc(C(=O)Nc2ccc(CN3CCN(C)CC3)c(C(F)(F)F)c2)cc1C#Cc1cnc2cccnn12", "observed": "enzyme activity", "mode": "inhibitor", "tested at": "23.5 nM", "endpoint": "remaining activity", "value": "89%"}
{"Structure (SMILES)": "CCC(=O)N[C@@H]1CC[C@H](C(=O)N(C)c2ccc(-c3nc4ccccc4o3)cc2)C1", "observed": "cell-free assay", "method": "competition with immobilised ligand", "tested at": "1 µM", "endpoint": "remaining binding", "value": "100%"}
{"Structure (SMILES)": "COc1cc(Cl)c(C(=O)N[C@@H](CN[C@H]2CC[C@@H](N)CC2)Cc2ccc(C#N)cc2)cc1-c1ccc(CN[C@H](C)c2ccc(C)cc2)o1", "observed": "enzyme activity", "mode": "inhibitor", "tested at": "1 µM", "endpoint": "remaining activity", "value": "87%"}
{"Structure (SMILES)": "CC(C)c1ccc(NC(=O)c2cccs2)c(-c2nc3ccccc3[nH]c2=O)c1", "observed": "enzyme activity", "mode": "inhibitor", "tested at": "1 µM", "endpoint": "activity vs control", "value": "102%"}
{"Structure (SMILES)": "CNC(=O)c1ccc(Nc2ncc(C(F)(F)F)c(NCc3nccnc3N(C)S(C)(=O)=O)n2)cc1", "observed": "cell-free assay", "method": "competition with immobilised ligand", "tested at": "0.1 µM", "endpoint": "remaining binding", "value": "82%"}
{"Structure (SMILES)": "CC(C)(C)c1nc2c(s1)c1nc(N)ncc1c1ccc(NS(=O)(=O)c3c(F)cccc3F)c(F)c12", "observed": "enzyme activity", "mode": "inhibitor", "method": "radiometric", "tested at": "1 µM", "endpoint": "remaining activity", "value": "63%"}
{"Structure (SMILES)": "COc1cc2ncnc(Nc3ccc(F)c(Cl)c3)c2cc1OCCCN1CCOCC1", "observed": "cell-free assay", "tested at": "0.5 µM", "endpoint": "remaining signal", "value": "99.5%"}
{"Structure (SMILES)": "O=C(Nc1cnn(-c2csc(C(=O)NC3COC3)c2)c1)Nc1ccccc1Cl", "observed": "enzyme activity", "mode": "inhibitor", "tested at": "5 µM", "endpoint": "remaining activity", "value": "99%"}
{"Structure (SMILES)": "O=C1NC(=O)c2cc(Nc3ccc(F)cc3)c(Nc3ccc(F)cc3)cc21", "observed": "cell-free assay", "tested at": "0.5 µM", "endpoint": "remaining signal", "value": "96.3%"}
{"Structure (SMILES)": "CCc1ccccc1C(=O)Nc1n[nH]c2c(C)c(F)c(C3C(C#N)=C(C)N(C)C(C)=C3C#N)cc12", "observed": "cell-free assay", "method": "competition with immobilised ligand", "tested at": "1 µM", "endpoint": "remaining binding", "value": "95%"}
